# Data from ChEMBL document CHEMBL1139494, “In vitro and in vivo anti-leishmanial activity of triterpenoid saponins isolated from Maesa balansae and some chemical derivatives” (J Med Chem, 2005).
# What was measured:
# Leishmania infantum [1] = test: (§1) Inhibitory concentration against intracellular amastigotes of Leishmania infantum; type: functional, organism-based
# Summary of the method: (§2)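 Mouse peritoneal macrophages elicited by intraperitoneal 2% potato starch and harvested ~24 h later in RPMI-1640. Each well held 3 × 10^4 macrophages plus 3 × 10^5 parasites with compound, final 0.5–32 µg/mL, in triplicate. After 5 days at 37 °C, Giemsa-stained intracellular amastigotes counted microscopically, expressed as percent reduction vs untreated; mean of three replicates.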
# MRC5 = test: Cytotoxic concentration against human lung fibroblast MRC-5 cells; type: functional
# Summary of the method: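 Human lung fibroblasts grown in MEM + 5% heat-inactivated FCS, about 5000 cells/well, exposed to compound in triplicate. Viability read after 7 days with Alamar Blue fluorescent dye and expressed as percent reduction versus untreated wells. CC50 estimated from log-concentration plot; value is mean of three replicates.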
# Leishmania infantum [2] = test: Lowest dose (single subcutaneous administration) causing >90% reduction of liveramastigotes of Leishmania infantum in mouse; type: functional
# Summary of the method: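 Male BALB/c mice given 10^7 L. infantum amastigotes (from spleen of infected donor hamster) intravenously via lateral tail vein on day 0, three per group. Single subcutaneous dose in isotonic saline (filter-sterilized, diluted from 2 mg/mL stock) given day 0. At 7 days post-treatment, Giemsa-stained liver impression smears scored for amastigotes per liver cell.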
# Leishmania infantum [3] = test: as §1; type: functional; summary of the method: as §2
# [4] = Leishmania infantum, read-out: IC50
Compound,IC50 (Leishmania infantum [1]; [4]),CC50 (MRC5),Dose (Leishmania infantum [2]),IC90 (Leishmania infantum [3]),IC50 (Leishmania infantum [1]),DOSE (Leishmania infantum [2])
CC(=O)O[C@@H]1C[C@]2(C)[C@@]3(CCC4[C@@]5(C)CC[C@H](O[C@@H]6OC(C(=O)O)[C@@H](O)C(O[C@@H]7OC(CO)[C@H](O)C(O)[C@@H]7OC7O[C@@H](C)C(O)[C@H](O)C7OC7O[C@@H](C)[C@H](O)C(O)[C@@H]7O)[C@@H]6O[C@@H]6OC(CO)[C@@H](O)C(O)[C@@H]6O)C(C)(C)C5CC[C@]42C)O[C@H](O)[C@]12C3CC(C)(C)[C@@H](OC(=O)c1ccccc1)[C@@H]2OC(=O)/C=C/c1ccccc1 (stereo partly specified),0.046 µg/mL,8 µg/mL,>0.8 mg/kg,0.125 µg/mL,–,–
C/C=C(/C)C(=O)O[C@H]1[C@H](OC(=O)/C=C/c2ccccc2)[C@@]23C(CC1(C)C)[C@]1(CCC4[C@@]5(C)CC[C@H](O[C@@H]6OC(C(=O)O)[C@@H](O)C(O[C@@H]7OC(CO)[C@H](O)C(O)[C@@H]7OC7O[C@@H](C)C(O)[C@H](O)C7OC7O[C@@H](C)[C@H](O)C(O)[C@@H]7O)[C@@H]6O[C@@H]6OC(CO)[C@@H](O)C(O)[C@@H]6O)C(C)(C)C5CC[C@@]4(C)[C@]1(C)C[C@H]2O)O[C@@H]3O (stereo partly specified),0.014 µg/mL,0.1 µg/mL,0.4 mg/kg,0.021 µg/mL,–,–
C/C=C(/C)C(=O)O[C@H]1[C@H](OC(=O)/C=C\c2ccccc2)[C@@]2(C=O)C(CC1(C)C)C1=CCC3[C@@]4(C)CC[C@H](O)C(C)(C)C4CC[C@@]3(C)[C@]1(C)C[C@H]2O (stereo partly specified),22 µg/mL,> 32 µg/mL,–,> 32 µg/mL,–,–
C/C=C(/C)C(=O)O[C@H]1[C@H](OC(=O)CCc2ccccc2)[C@@]23C(CC1(C)C)[C@]1(CCC4[C@@]5(C)CC[C@H](O[C@@H]6OC(C(=O)O)[C@@H](O)C(O[C@@H]7OC(CO)[C@H](O)C(O)[C@@H]7OC7O[C@@H](C)C(O)[C@H](O)C7OC7O[C@@H](C)[C@H](O)C(O)[C@@H]7O)[C@@H]6O[C@@H]6OC(CO)[C@@H](O)C(O)[C@@H]6O)C(C)(C)C5CC[C@@]4(C)[C@]1(C)C[C@H]2O)O[C@@H]3O (stereo partly specified),0.018 µg/mL,0.6 µg/mL,–,0.03 µg/mL,–,–
C/C=C(/C)C(=O)O[C@H]1[C@H](OC(=O)/C=C\c2ccccc2)[C@@]23C(CC1(C)C)[C@]1(CCC4[C@@]5(C)CC[C@H](O[C@@H]6OC(C(=O)O)[C@@H](O)C(O[C@@H]7OC(CO)[C@H](O)C(O)[C@@H]7OC7O[C@@H](C)C(O)[C@H](O)C7OC7O[C@@H](C)[C@H](O)C(O)[C@@H]7O)[C@@H]6O[C@@H]6OC(CO)[C@@H](O)C(O)[C@@H]6O)C(C)(C)C5CC[C@@]4(C)[C@]1(C)C[C@H]2O)O[C@@H]3O (stereo partly specified),0.023 µg/mL,0.5 µg/mL,>0.8 mg/kg,0.094 µg/mL,–,–
STIBOGLUCONATE [listing 1 of 2 here],–,–,–,–,5.6 µg/mL,–
CC1(C)CC2C3=CCC4[C@@]5(C)CC[C@H](O)C(C)(C)C5CC[C@@]4(C)[C@]3(C)C[C@@H](O)[C@@]2(C=O)[C@@H](OC(=O)/C=C\c2ccccc2)[C@@H]1OC(=O)c1ccccc1 (stereo partly specified),> 32 µg/mL,> 32 µg/mL,–,> 32 µg/mL,–,–
STIBOGLUCONATE [listing 2 of 2 here],–,> 32 µg/mL,–,> 32 µg/mL,–,> 40 mg/kg
C[C@@H]1OC(O[C@H]2C(O)[C@@H](O)C(CO)O[C@H]2OC2[C@H](O)C(C(=O)O)O[C@@H](O[C@H]3CC[C@@]4(C)C(CC[C@]5(C)C4CC[C@]46O[C@H](O)[C@]7(C4CC(C)(C)[C@@H](OC(=O)c4ccccc4)[C@@H]7OC(=O)/C=C/c4ccccc4)[C@H](O)C[C@]65C)C3(C)C)[C@H]2O[C@@H]2OC(CO)[C@@H](O)C(O)[C@@H]2O)C(OC2O[C@@H](C)[C@H](O)C(O)[C@@H]2O)[C@@H](O)C1O (stereo partly specified),0.007 µg/mL,0.5 µg/mL,0.2 mg/kg,0.012 µg/mL,–,–
CC=C(C)C(=O)O[C@H]1[C@H](OC(=O)/C=C/c2ccccc2)[C@@]2(C=O)C(CC1(C)C)C1=CCC3[C@@]4(C)CC[C@H](O)C(C)(C)C4CC[C@@]3(C)[C@]1(C)C[C@H]2O (stereo partly specified),> 32 µg/mL,> 32 µg/mL,–,> 32 µg/mL,–,–
C[C@@H]1OC(O[C@H]2C(O)[C@@H](O)C(CO)O[C@H]2OC2[C@H](O)C(C(=O)O)O[C@@H](O[C@H]3CC[C@@]4(C)C(CC[C@]5(C)C4CC[C@]46O[C@H](O)[C@]7(C4CC(C)(C)[C@@H](OC(=O)c4ccccc4)[C@@H]7OC(=O)/C=C\c4ccccc4)[C@H](O)C[C@]65C)C3(C)C)[C@H]2O[C@@H]2OC(CO)[C@@H](O)C(O)[C@@H]2O)C(OC2O[C@@H](C)[C@H](O)C(O)[C@@H]2O)[C@@H](O)C1O (stereo partly specified),0.018 µg/mL,0.5 µg/mL,0.8 mg/kg,0.031 µg/mL,–,–
CC(=O)O[C@@H]1C[C@]2(C)C(=CCC3[C@@]4(C)CC[C@H](O)C(C)(C)C4CC[C@]32C)C2CC(C)(C)[C@@H](OC(=O)c3ccccc3)[C@H](OC(=O)/C=C/c3ccccc3)[C@@]21C=O (stereo partly specified),> 32 µg/mL,> 32 µg/mL,–,> 32 µg/mL,–,–
C[C@@H]1OC(O[C@H]2C(O)[C@@H](O)C(CO)O[C@H]2OC2[C@H](O)C(C(=O)O)O[C@@H](O[C@H]3CC[C@@]4(C)C(CC[C@]5(C)C4CC[C@]46O[C@H](O)[C@]7(C4CC(C)(C)[C@@H](O)[C@@H]7O)[C@H](O)C[C@]65C)C3(C)C)[C@H]2O[C@@H]2OC(CO)[C@@H](O)C(O)[C@@H]2O)C(OC2O[C@@H](C)[C@H](O)C(O)[C@@H]2O)[C@@H](O)C1O (stereo partly specified),> 32 µg/mL,> 32 µg/mL,>40 mg/kg,> 32 µg/mL,–,–
C[C@@H]1[C@H](O)[C@@H](C)/C=C/C=C/C=C/C=C/C=C/C=C/C=C/[C@H](O[C@@H]2O[C@H](C)[C@@H](O)[C@H](N)[C@@H]2O)C[C@@H]2O[C@](O)(C[C@@H](O)C[C@@H](O)[C@H](O)CC[C@@H](O)C[C@@H](O)CC(=O)O[C@H]1C)C[C@H](O)[C@H]2C(=O)O [AMPHOTERICIN B],0.285 µg/mL,> 32 µg/mL,>10 mg/kg,0.373 µg/mL,–,–
C[C@@H]1OC(O[C@H]2C(O)[C@@H](O)C(CO)O[C@H]2OC2[C@H](O)C(C(=O)O)O[C@@H](O[C@H]3CC[C@@]4(C)C(CC[C@]5(C)C4CC[C@]46O[C@H](O)[C@]7(C4CC(C)(C)[C@@H](OC(=O)c4ccccc4)[C@@H]7OC(=O)CCc4ccccc4)[C@H](O)C[C@]65C)C3(C)C)[C@H]2O[C@@H]2OC(CO)[C@@H](O)C(O)[C@@H]2O)C(OC2O[C@@H](C)[C@H](O)C(O)[C@@H]2O)[C@@H](O)C1O (stereo partly specified),0.009 µg/mL,0.3 µg/mL,–,0.015 µg/mL,–,–
C/C=C(/C)C(=O)O[C@H]1[C@H](OC(=O)/C=C/c2ccccc2)[C@@]2(C=O)C(CC1(C)C)C1=CCC3[C@@]4(C)CC[C@H](O)C(C)(C)C4CC[C@@]3(C)[C@]1(C)C[C@H]2OC(C)=O (stereo partly specified),> 32 µg/mL,> 32 µg/mL,–,> 32 µg/mL,–,–
CC1(C)CC2C3=CCC4[C@@]5(C)CC[C@H](O)C(C)(C)C5CC[C@@]4(C)[C@]3(C)C[C@@H](O)[C@@]2(C=O)[C@@H](OC(=O)/C=C/c2ccccc2)[C@@H]1OC(=O)c1ccccc1 (stereo partly specified),8 µg/mL,32 µg/mL,>40 mg/kg,> 16 µg/mL,–,–
C/C=C(/C)C(=O)O[C@H]1[C@H](OC(=O)/C=C/c2ccccc2)[C@@]23C(CC1(C)C)[C@]1(CCC4[C@@]5(C)CC[C@H](O[C@@H]6OC(C(=O)O)[C@@H](O)C(O[C@@H]7OC(CO)[C@H](O)C(O)[C@@H]7OC7O[C@@H](C)C(O)[C@H](O)C7OC7O[C@@H](C)[C@H](O)C(O)[C@@H]7O)[C@@H]6O[C@@H]6OC(CO)[C@@H](O)C(O)[C@@H]6O)C(C)(C)C5CC[C@@]4(C)[C@]1(C)C[C@H]2OC(C)=O)O[C@@H]3O (stereo partly specified),0.041 µg/mL,8 µg/mL,>0.8 mg/kg,0.125 µg/mL,–,–
